Screens (PubChem BioAssay)
Only some compounds are listed: those with a hit (about 6.7% of all), similar ones and a draw of the others.
PREPL inhibitor: inhibits the human prolyl oligopeptidase-like enzyme | recombinant PREPL, fluorescence polarization activity-based probe | inhibition, % at 5.96 µM | 0.68% of 320,000 active | AID 2751; in the data active means inhibition above about 43%;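 further: 0% = enzyme with DMSO and 100% = wells lacking enzyme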
Target sequence (Q4J6C6 whole entry, looked up): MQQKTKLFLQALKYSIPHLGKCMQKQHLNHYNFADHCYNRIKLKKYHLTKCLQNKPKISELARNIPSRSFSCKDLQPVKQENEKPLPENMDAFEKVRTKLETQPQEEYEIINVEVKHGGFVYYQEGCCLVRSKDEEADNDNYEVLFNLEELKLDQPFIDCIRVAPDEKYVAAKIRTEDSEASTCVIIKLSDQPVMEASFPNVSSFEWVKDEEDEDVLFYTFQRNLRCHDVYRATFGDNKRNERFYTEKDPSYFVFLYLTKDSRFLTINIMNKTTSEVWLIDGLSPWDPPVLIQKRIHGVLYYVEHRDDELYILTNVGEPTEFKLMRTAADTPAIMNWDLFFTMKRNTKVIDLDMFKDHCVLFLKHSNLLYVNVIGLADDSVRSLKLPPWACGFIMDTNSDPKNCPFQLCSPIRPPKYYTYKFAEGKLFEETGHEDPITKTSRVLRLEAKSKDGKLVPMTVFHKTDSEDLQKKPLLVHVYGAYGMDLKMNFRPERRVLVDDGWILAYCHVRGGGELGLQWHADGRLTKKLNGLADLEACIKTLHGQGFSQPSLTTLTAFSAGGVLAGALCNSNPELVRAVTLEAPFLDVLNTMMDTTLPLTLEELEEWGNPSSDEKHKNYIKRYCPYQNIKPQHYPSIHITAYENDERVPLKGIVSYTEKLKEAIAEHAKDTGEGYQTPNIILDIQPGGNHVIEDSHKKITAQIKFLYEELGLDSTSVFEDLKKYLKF
GRIN3A LBD mod: NR3A (human) ligand-binding domain modulation. NR3A LBD differential scanning fluorimetry, Tm shift; 0% = protein alone, 100% = glycine-bound protein. AID 1259313. Tm shift relative to glycine control, % at 25 µM. 2.5% of 340,000 active;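 active means melting temperature shift of at least 10% of the positive control shift, at one fixed dose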
CHOP inhibitor: CHOP inhibition in unfolded protein response. CHO-K1 CHOP-promoter luciferase, tunicamycin-induced, 15-18 h. inhibition, % at 10 µM. 3.8% of 220,000 active. AID 2732;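 active means compounds that reduced the stress-induced luciferase reporter signal by more than about 70% of percent inhibition, limit read from the data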;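 further: 0% = tunicamycin plus vehicle and 100% = wells without tunicamycin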
Beta cell apopt: blocks beta cell apoptosis | 0.8% of 300,000 active | protection from apoptosis, % (concentration not given with the values) | AID 435005 | INS-1E cytokine-induced death, ATP luminescence, 48 h; percent of positive-control rescue, neutral wells zero;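 active means Every replicate reaches about 75%, or at least half do and their mean reaches it too, limit read from the data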;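 further: 0% = cytokine-treated negative control wells and 100% = positive control rescue; higher means more ATP so stronger rescue from cytokine killing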
T cruzi repl: blocks replication of Trypanosoma cruzi; T. cruzi beta-gal in NIH3T3, luminescence, 90 h; inhibition, % (test concentration not listed); 1.4% of 300,000 active; AID 1885;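 active means mean inhibition across valid replicates above about 55%, limit read from the data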;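 further: signal also drops with host cell toxicity which is not excluded here; 0% = plate median of DMSO wells and 100% = zero luminescence signal; higher percent means less beta-gal luminescence so fewer parasites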
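System: NIH/3T3 fibroblasts plus reporter T. cruzi. Medium: DMEM plus 2% FBS. Probe or stimulus: 5000 reporter trypomastigotes per well. Compound: single 50 nL compound addition per well in DMSO. Incubation: co-culture of at least 90 h after 3 h attachment. Detection: GalScreen β-gal luminescence, detergent lysis, 60 min. Evaluation: parasite load inhibition, %.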
CSC inhib: blocks cancer stem cells; 1.1% of 300,000 active; cancer stem cell-like cells viability, luminescence; inhibition, % at 7.5 µM; in the data active means inhibition above about 75%; tested in HMLE shEcad cells
* = called active by the depositor.

How did O=S(=O)(c1ccc(F)cc1)N1CC2CCCN2c2ccc(C(F)(F)F)cc21 (centres undefined) do in these assays?
PREPL inhibitor: 14; GRIN3A LBD mod: -13; CHOP inhibitor: 75*; Beta cell apopt: 15; T cruzi repl: 16; CSC inhib: 35

What do the screens show for `O=C(CSc1ccc(Cl)cc1)Nc1ccc(-c2nc3ccccc3[nH]2)cc1`?
PREPL inhibitor: -6; GRIN3A LBD mod: 37*; CHOP inhibitor: 15; Beta cell apopt: 10; T cruzi repl: 5; CSC inhib: 2

Results for N#Cc1nc(-c2ccc(OCc3ccccc3Cl)cc2)oc1NCCCn1ccnc1 ?
PREPL inhibitor: 32; CHOP inhibitor: -38; Beta cell apopt: 0; T cruzi repl: 37; CSC inhib: 94*

How did CC1(C)C=Cc2c(ccc3c2OC[C@H](c2ccc(O)cc2O)C3)O1 do in these assays?
PREPL inhibitor: 5; GRIN3A LBD mod: 19*; Beta cell apopt: 2; CSC inhib: 114*

How did CC(C)c1c(C(=O)N/N=C/c2cccc3ccccc23)nnn1-c1nonc1N do in these assays?
PREPL inhibitor: -5; GRIN3A LBD mod: 32*; Beta cell apopt: 5; T cruzi repl: 20; CSC inhib: -8

What do the screens show for `Cc1noc(C)c1CSc1nc2ccccc2nc1NS(=O)(=O)c1ccc(Cl)cc1`?
PREPL inhibitor: 5; GRIN3A LBD mod: 5; T cruzi repl: -9; CSC inhib: 82*

Results for Cc1sc2ncnc(N(C)Cc3cccs3)c2c1C ?
PREPL inhibitor: -1; GRIN3A LBD mod: 11*; CHOP inhibitor: 30; Beta cell apopt: 4; T cruzi repl: -1; CSC inhib: -1

How did O=C(CCN1C(=O)/C(=C/c2ccccc2Cl)SC1=S)NNC(=O)c1ccccc1O do in these assays?
PREPL inhibitor: -58; GRIN3A LBD mod: 10; Beta cell apopt: 0; T cruzi repl: 5; CSC inhib: 11

What do the screens show for `COC1CCN(C(=O)c2ccc3oc(Cc4ccc(Cl)cc4)nc3c2)CC1`?
PREPL inhibitor: 5; GRIN3A LBD mod: -1; Beta cell apopt: -2; T cruzi repl: -1; CSC inhib: 10

How did COc1ccccc1N1CCN(CCN(C(=O)c2ccc(I)cc2)c2ccccn2)CC1 do in these assays?
CHOP inhibitor: 12

Results for CCOC(=O)c1c(C)n(C)c2ccc(OC(C)=O)cc12 ?
PREPL inhibitor: 1; GRIN3A LBD mod: 1; CHOP inhibitor: 1; Beta cell apopt: -1; T cruzi repl: -22; CSC inhib: 3

What do the screens show for `CCN(CC)CC(=O)Nc1c(C)cccc1C`?
PREPL inhibitor: -1; GRIN3A LBD mod: 0; CHOP inhibitor: 9; Beta cell apopt: -8; CSC inhib: -9

Results for CO/N=C(\Cn1ncc(N2CCCC2)c(Br)c1=O)c1ccc(Cl)cc1 ?
PREPL inhibitor: -32; GRIN3A LBD mod: -1; CHOP inhibitor: 42; Beta cell apopt: -12; T cruzi repl: 3; CSC inhib: 6

What do the screens show for `COc1cccc(C(=O)N2CCN(Cc3ccccc3C(F)(F)F)CC2)c1`?
PREPL inhibitor: -3; GRIN3A LBD mod: -1; CHOP inhibitor: 71*; Beta cell apopt: -4; T cruzi repl: 5; CSC inhib: 1

How did COc1ccc2nc(SCC(=O)NC(C)c3ccccc3)[nH]c2c1 (centres undefined) do in these assays?
PREPL inhibitor: 7; GRIN3A LBD mod: 0; Beta cell apopt: 6; CSC inhib: -2

What do the screens show for `O=[N+]([O-])c1ccc(Cl)c(S(=O)(=O)Nc2ccc3cn[nH]c3c2)c1`?
PREPL inhibitor: -2; GRIN3A LBD mod: -6; Beta cell apopt: -3; CSC inhib: -4

Results for O=C(CSc1nncn1-c1ccccc1F)NC1CC1 ?
PREPL inhibitor: 14; GRIN3A LBD mod: 3; Beta cell apopt: 0; CSC inhib: -11

Results for COc1cc(C(=O)NC(=S)NNC(=O)c2cnccn2)cc(OC)c1OC ?
PREPL inhibitor: 13; GRIN3A LBD mod: 5; CHOP inhibitor: 68; Beta cell apopt: 82*; T cruzi repl: -18; CSC inhib: 36
